According to the array DNA melting data of Ke et al. (doi:10.1101/2024.01.08.574731):

What was measured:
[1] = folding enthalpy; higher = less favourable; fluorescence melt of hairpins on a sequencing array, two-state fit; settings: sodium 0.088 M
In short: (§1)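 On a sequenced MiSeq flow cell, library hairpins with annealed Cy3 and quencher oligos were imaged for Cy3 fluorescence in 2.5 °C steps up to 60 °C, in 50 mM Na-HEPES pH 8.0, 25 mM NaCl. Normalisation used pre-quench Cy3 and control constructs. Bootstrapped two-state fits gave melting temperature and folding enthalpy, combined by inverse variance across four replicates and with fitted temperatures raised by 9.35 °C to match UV melts.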

[2] = melting temperature; fluorescence melt of hairpins on a sequencing array, two-state fit, raised by 9.35 °C to match UV melts; settings: sodium 0.088 M
In short: as §1

Sequence | folding enthalpy [1] | Tm [2]
CGACACGGAAACGTATCG (((.(((....))).))) | -28.1 kcal/mol | 42.3 °C
GATCATCCAAATGATC ((((((....)))))) | -36.9 kcal/mol | 46.3 °C
GCGGCTCCCCGC ((((....)))) | -22.1 kcal/mol | 54.8 °C
GTTAGTGGAAACACCAAC (((.(((....))).))) | -13.3 kcal/mol | 29.3 °C
GATGCTGGAAACGGTATC (((.(.(....).).))) | -22.8 kcal/mol | 31.2 °C
GGTGGGGCGAAAGCCACC (((..(((....)))))) | -12.3 kcal/mol | 54.5 °C
GATCTGAGCACAGATC ((((((....)))))) | -29 kcal/mol | 49.5 °C
GTGACCACGAAAGTGCAC (((..(((....)))))) | -12 kcal/mol | 32 °C
GACACCGAAAGGTCGTC ((((((....))).))) | -21.7 kcal/mol | 50.2 °C
GCCCCACGAAAGTGGGC (((.(((....)))))) | -10.9 kcal/mol | 65.5 °C
GATCGAACCATCGATC ((((((....)))))) | -41.6 kcal/mol | 50.4 °C
GATCATCGTAATGATC ((((((....)))))) | -39.5 kcal/mol | 48.5 °C
GTCGCCGAAAGGCATGAC ((((((....)))..))) | -13.2 kcal/mol | 40.7 °C
GTACGTGGAAACATGTAC ((((.((....)).)))) | -34.1 kcal/mol | 47.5 °C
GCCTATGGAAACGTAGGC (((((.(....).))))) | -39.8 kcal/mol | 51.1 °C
GATCGCCTGGCGATC ((((((...)))))) | -35.7 kcal/mol | 67.9 °C
GTGATAGGAAACTATTAC ((.((((....)))).)) | -25.8 kcal/mol | 34.1 °C
GGGCACCCGAAAGGGCCC (((..(((....)))))) | -36.7 kcal/mol | 58 °C
GGGACCGAAAGGTTGCCC ((((((....)))..))) | -14.5 kcal/mol | 37.6 °C
GCATTTCGAAAGAATTGC (((.(((....))).))) | -33.7 kcal/mol | 47.1 °C
GATGCCGAAAGGCAATC ((((((....))).))) | -13.8 kcal/mol | 53 °C
GATCCCGCCTGGGATC ((((((....)))))) | -39.1 kcal/mol | 64.9 °C
GTTGACCGAAAGGTAAAC (((.(((....))).))) | -30.7 kcal/mol | 48.7 °C
GATCGGCGAAAGCCAATC (((.(((....))).))) | -17.1 kcal/mol | 43.7 °C

Sequence | folding enthalpy [1] | Tm [2]
GATCCCCACCGGGATC ((((((....)))))) | -34.7 kcal/mol | 57.3 °C
GGAATGGAAACATTCC ((((((....)))))) | -44.9 kcal/mol | 53.1 °C
GCTGAGCGAAAGCACCGC ((.(.((....)).).)) | -19 kcal/mol | 37.2 °C
GATCTGTTGCAGATC ((((((...)))))) | -36.5 kcal/mol | 48.7 °C
GATCAGCTTTCTGATC ((((((....)))))) | -35 kcal/mol | 50.5 °C
GCGCAAGGAAACTTACGC (((.(((....))).))) | -30.6 kcal/mol | 46 °C
GTGCGCCGAAAGGCTCAC (((.(((....))).))) | -29.1 kcal/mol | 56.9 °C
GATCTAAGAATAGATC ((((((....)))))) | -20.4 kcal/mol | 34 °C
GCGTCTCGACGC ((((....)))) | -26.9 kcal/mol | 68.6 °C
GATAGCGAAAGCTTAATC ((((((....)))..))) | -10.8 kcal/mol | 25.3 °C
GTTGACCGAAAGGTTAAC (((.(((....))).))) | -33.7 kcal/mol | 53.1 °C
GCGGATGACCGC ((((....)))) | -21.6 kcal/mol | 54.8 °C
GCATCTGCGAAAGCATGC (((..(((....)))))) | -14.4 kcal/mol | 39.8 °C
GTATGCGAAAGCAGCTAC ((((((....)))..))) | -13.4 kcal/mol | 32.8 °C
CGTCTGCGGAAACGCACG (((..(((....)))))) | -12.2 kcal/mol | 38.7 °C
GCGAAAGGAAACTCTCGC ((((.((....)).)))) | -28.1 kcal/mol | 38.3 °C
GTGTAATCGAAAGATCAC (((..(((....)))))) | -23.9 kcal/mol | 33.8 °C
GATCTGAACGCAGATC ((((((....)))))) | -26.1 kcal/mol | 46.3 °C
GGTTCTCGAAAGAGTACC (((.(((....))).))) | -26.1 kcal/mol | 46.7 °C
GACCCCCGAAAGGGAGTC (((.(((....))).))) | -28.8 kcal/mol | 54 °C
GTAGTGCGAAAGCATTAC (((.(((....))).))) | -25.6 kcal/mol | 51 °C
GATCGATATGTCGATC ((((((....)))))) | -41.9 kcal/mol | 55 °C
GCGATACGAAAGTAACGC (((.(((....))).))) | -41.5 kcal/mol | 57.9 °C
GCAAAGCGAAAGCTGCGC ((..(((....)))..)) | -28.5 kcal/mol | 64.3 °C

Sequence | folding enthalpy [1] | Tm [2]
GATCTACATTTAGATC ((((((....)))))) | -35.3 kcal/mol | 39 °C
GTTTGGGCGAAAGCCAAC (((..(((....)))))) | -10.8 kcal/mol | 36.1 °C
GATCCAATCGTGGATC ((((((....)))))) | -38.5 kcal/mol | 49 °C
GCGGACCGCCGC ((((....)))) | -19.1 kcal/mol | 55.8 °C
GATCTGGTCACAGATC ((((((....)))))) | -40.3 kcal/mol | 62.1 °C
GACTACGAAAGTACTGTC ((((((....)))..))) | -18.5 kcal/mol | 29.9 °C
CGCAACGGAAACGTGGCG (((.(((....))).))) | -46.5 kcal/mol | 57.7 °C
CGTAACGGAAACGTCACG (((.(((....))).))) | -31.7 kcal/mol | 41.9 °C
CGGACCGGAAACGGACCG (((.(((....))).))) | -41.5 kcal/mol | 58.6 °C
GATCTGGTAGCAGATC ((((((....)))))) | -36.6 kcal/mol | 52.2 °C
GATCATGTTTATGATC ((((((....)))))) | -39.1 kcal/mol | 50 °C
GATCTCAATGAGATC ((((((...)))))) | -35.9 kcal/mol | 50.6 °C
CGCGGACCGCTCCGCG ((((((....)))))) | -34.1 kcal/mol | 63.1 °C
GATCCCACGGGGGATC ((((((....)))))) | -35.8 kcal/mol | 61.3 °C
GGTCGCCGAAAGGCCACC (((.(((....))).))) | -15.7 kcal/mol | 48.1 °C
GCAGCGGGAAACCACTGC ((((.((....)).)))) | -43.3 kcal/mol | 52.2 °C
GAGTTTCCGAAAGGACTC (((..(((....)))))) | -13.3 kcal/mol | 30 °C
GATCCATATTTGGATC ((((((....)))))) | -36.9 kcal/mol | 53.6 °C
GGCACAGGAAACTGTGTC (.(((((....))))).) | -32.2 kcal/mol | 54 °C
GGTTACGAAAGTAGCACC ((((((....)))..))) | -14.5 kcal/mol | 31.7 °C
GGAGTCGGAAACGGCTTC (.((.((....)).)).) | -21.7 kcal/mol | 44.3 °C
GATCTTTACAAGATC ((((((...)))))) | -33.2 kcal/mol | 46.4 °C
GCCCGGCCGAAAGGCGGC (((..(((....)))))) | -13.2 kcal/mol | 57.6 °C
GAGAAGGGAAACCTTTTC ((.((((....)))).)) | -28.4 kcal/mol | 28.8 °C

Sequence | folding enthalpy [1] | Tm [2]
GGAATCCGAAAGGAATCC (((.(((....))).))) | -31.2 kcal/mol | 48.7 °C
GCCAACGAAAGTTGGGC ((((((....))).))) | -14.2 kcal/mol | 65.7 °C
GACGTGGGAAACCGTGTC (((..((....))..))) | -16.8 kcal/mol | 36.6 °C
GATGTACGAAAGTAGATC (((.(((....))).))) | -30.5 kcal/mol | 44 °C
GCGTTGTCACGC ((((....)))) | -22.4 kcal/mol | 52.2 °C
GAGCAAGGAAACTTGTTC ((.((((....)))).)) | -26.1 kcal/mol | 36.2 °C
GAACCCGAAAGGGATTC ((((((....))).))) | -14.4 kcal/mol | 46.4 °C
CGTGCGGAAACGCCGACG ((((((....)))..))) | -15.6 kcal/mol | 44.5 °C
GATCATATGATGATC ((((((...)))))) | -31.3 kcal/mol | 48.1 °C
GTCTTGGCGAAAGCCGAC (((..(((....)))))) | -9.96 kcal/mol | 37.5 °C
GTTTACGAAAGTAAAAC ((((((....))).))) | -16.8 kcal/mol | 38.4 °C
GTGGACGGAAACGCCCAC ((((.((....)).)))) | -56.1 kcal/mol | 53.2 °C
GAATGCGAAAGCATTTC ((((((....))).))) | -12.5 kcal/mol | 50.2 °C
GGTCGGTCGAAAGACACC (((..(((....)))))) | -13.4 kcal/mol | 33.4 °C
GGTGTAACGAAAGTTACC (((..(((....)))))) | -14.3 kcal/mol | 42.9 °C
GATCTGGCTCAGATC ((((((...)))))) | -35.5 kcal/mol | 49.1 °C
GAGACGGAAACGTCTC ((((((....)))))) | -39.8 kcal/mol | 63.3 °C
GATCGCTTGGGCGATC ((((((....)))))) | -27.7 kcal/mol | 69.1 °C
GCTTAGCGAAAGCTATGC ((.((((....)))).)) | -26.6 kcal/mol | 59.5 °C
GAGCCGGGAAACCGGCCC (.(((((....))))).) | -9.15 kcal/mol | 48.2 °C
GCGTTCGAAAGAACCGC ((((((....))).))) | -23.8 kcal/mol | 54.3 °C
